From ChEMBL document CHEMBL4725272, “Studies on the stereoselective synthesis and immunosuppressive activity of dihydroartemisinin-O-glycoside derivatives” (Bioorg Med Chem Lett, 2020)

What was measured:
[1] = (§1) Inhibition of human CD4+ve Th cell proliferation; type: functional, tissue-based
How it was run: (§2)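 Human T cells, proliferation inhibition measured over a dose series, run in triplicate (n=3). IC50 was taken from dose-response curves fitted by four-parameter non-linear regression.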

[2] = (§3) Inhibition of human CD8+ve […] cell proliferation; type: functional, tissue-based; conditions: CD8-positive T cell; how it was run: as §2
[3] = tested on: CD4+ve Th; assay: as §1; type: functional, tissue-based; how it was run: as §2
[4] = tested on: CD8-positive T cell; assay: as §3; type: functional, tissue-based; how it was run: as §2
[5] = tested on: T cell; assay: Immunosuppressive activity in human primary T-cells extracted form PBMC assessed as inhibition of CD3/CD28-induced IFN-gamma recovery in cell culture media at 2-32 uM incubated for 120 hrs by ELISA; type: functional, tissue-based; conditions: dose microM 2-32, time 120.0 hrs
[6] = Inhibition of human T cell proliferation relative to control; type: functional
[7] = Immunosuppressive activity in human primary T-cells extracted from PBMC assessed as inhibition of CD3/CD28-induced IFN-gamma recovery in cell culture media incubated for 120 hrs by ELISA relative to control; type: functional
[8] = Inhibition of T cell (unknown origin) proliferation; type: functional, tissue-based
[9] = Inhibition of B cell (unknown origin) proliferation; type: functional, tissue-based

With `C[C@H]1[C@@H](O[C@H]2O[C@H](CO)[C@H](O)[C@H](O)[C@H]2O)O[C@@H]2O[C@@]3(C)CC[C@H]4[C@H](C)CC[C@@H]1[C@@]24OO3` the IC50 [1] was 10.4 µM and the IC50 [2] was 8.63 µM.
With `C[C@H]1[C@H](O[C@@H]2O[C@H](CO)[C@@H](O)[C@H](O)[C@@H]2O)O[C@@H]2O[C@@]3(C)CC[C@H]4[C@H](C)CC[C@@H]1[C@@]24OO3` the IC50 [1] was 3.49 µM, the inhibition [3] was “Dose-dependent effect” and the IC50 [2] was 2.65 µM. The inhibition [4] was “Dose-dependent effect”, the inhibition [5] was “Dose-dependent effect” and the “inhibition (INH)” value [6] was 88%. For the same molecule, the “inhibition (INH)” value [7] was 98%.
With `C[C@H]1[C@@H](O[C@H]2OC[C@H](O)[C@H](O)[C@H]2O)O[C@@H]2O[C@@]3(C)CC[C@H]4[C@H](C)CC[C@@H]1[C@@]24OO3` the IC50 [1] was 14.1 µM and the IC50 [2] was 13 µM.
For `C[C@H]1[C@@H](O[C@H]2O[C@H](CO)[C@@H](O)[C@H](O)[C@H]2O)O[C@@H]2O[C@@]3(C)CC[C@H]4[C@H](C)CC[C@@H]1[C@@]24OO3`, the IC50 [1] was 17.9 µM and the IC50 [2] was 19.4 µM.
In the case of `C[C@H]1[C@H](O[C@H]2O[C@@H](C)[C@H](O)[C@@H](O)[C@H]2O)O[C@@H]2O[C@@]3(C)CC[C@H]4[C@H](C)CC[C@@H]1[C@@]24OO3`, the IC50 [1] is reported as 3.83 µM, the inhibition [3] is reported as “Dose-dependent effect” and the IC50 [2] is reported as 3.36 µM. The inhibition [4] was “Dose-dependent effect” and the inhibition [5] was “Dose-dependent effect”.
Work on `C[C@H]1[C@@H](O)O[C@@H]2O[C@@]3(C)CC[C@H]4[C@H](C)CC[C@@H]1[C@@]24OO3` [ARTENIMOL] yielded an IC50 [1] of 4.03 µM and an IC50 [2] of 5.53 µM.
In the case of `C[C@H]1[C@@H](O[C@H]2OC[C@@H](O)[C@H](O)[C@H]2O)O[C@@H]2O[C@@]3(C)CC[C@H]4[C@H](C)CC[C@@H]1[C@@]24OO3`, the IC50 [1] is reported as 10.8 µM and the IC50 [2] is reported as 9.52 µM.
In the case of `C[C@H]1[C@@H](OCCN)O[C@@H]2O[C@@]3(C)CC[C@H]4[C@H](C)CC[C@@H]1[C@@]24OO3`, the IC50 [8] is reported as 1.2 µM, the IC50 [9] is reported as 2.6 µM and the IC50 [1] is reported as 1.05 µM. It also gave an IC50 [2] of 1.36 µM.
Work on `C[C@H]1[C@@H](O[C@H]2O[C@H](CO)[C@@H](O)[C@H](O)[C@@H]2O)O[C@@H]2O[C@@]3(C)CC[C@H]4[C@H](C)CC[C@@H]1[C@@]24OO3` yielded an IC50 [1] of over 32 µM and an IC50 [2] of over 32 µM.
In the case of `C[C@H]1[C@@H](O[C@@H]2O[C@H](CO)[C@@H](O[C@H]3O[C@H](CO)[C@@H](O)[C@H](O)[C@H]3O)[C@H](O)[C@H]2O)O[C@@H]2O[C@@]3(C)CC[C@H]4[C@H](C)CC[C@@H]1[C@@]24OO3`, the IC50 [1] is reported as 9.09 µM and the IC50 [2] is reported as 4 µM.
